Compound activity (PubChem BioAssay)
In the library only some 2.3% were active in any assay of this set; here they are far more common.
TRPC4 inh = inhibitors of mouse TRPC4 channel, primary screen, Fluo4 calcium, HEK293 TRPC4beta/mu-opioid cells | B-score at 10 µM | AID 2247, 2010 | hit rate 0.39% among 300,000 | DAMGO-evoked Fluo4 calcium flux; active compounds read low;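 active means B-score over 3 SD under the library average, no early fluorescence shift, positive overall ratio signal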
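Assay system: HEK293 cells with stable TRPC4beta plus mu-opioid receptor expression. Dosing: single dose. Measured by: Fluo4 Ca2+ flux fluorescence. Also added: DAMGO in two steps, submaximal then maximal. Read-out: B score from integrated Fluo4 fluorescence ratio.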
TRPC4 potent = positive allosteric modulators of TRPC4, primary screen, cell-based, mouse TRPC4beta, HEK293 mu-opioid, Fluo-4 calcium. Short transient receptor potential channel 4 (Mus musculus), Q9QUQ5. DAMGO EC20, Fluo-4 Ca2+ flux; active compounds read high. B-score at 10 µM. hit rate 0.42% among 310,000;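 active means B-score of calcium response area above 5 SD of library B-scores, with initial fluorescence ratio within 5 SD of library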;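 further: B-score of integrated fluorescence ratio over time as area under calcium response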
TRPC6 inh = mouse TRPC6 channel inhibitors, primary screen, cell-based, HEK293, membrane potential dye; ACh-evoked depolarization; active compounds read low; AID 2553, 2010; B-score at 10 µM; hit rate 1.1% among 310,000; Short transient receptor potential channel 6 (Mus musculus), Q61143;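 active means B-score under library mean minus 3 SD, initial fluorescence not abnormally high, positive integrated signal ratio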;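 further: B-score derived from integrated fluorescence ratio over the kinetic read; more negative B-score means stronger inhibition of depolarization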
Target sequence (Q61143 whole entry, looked up): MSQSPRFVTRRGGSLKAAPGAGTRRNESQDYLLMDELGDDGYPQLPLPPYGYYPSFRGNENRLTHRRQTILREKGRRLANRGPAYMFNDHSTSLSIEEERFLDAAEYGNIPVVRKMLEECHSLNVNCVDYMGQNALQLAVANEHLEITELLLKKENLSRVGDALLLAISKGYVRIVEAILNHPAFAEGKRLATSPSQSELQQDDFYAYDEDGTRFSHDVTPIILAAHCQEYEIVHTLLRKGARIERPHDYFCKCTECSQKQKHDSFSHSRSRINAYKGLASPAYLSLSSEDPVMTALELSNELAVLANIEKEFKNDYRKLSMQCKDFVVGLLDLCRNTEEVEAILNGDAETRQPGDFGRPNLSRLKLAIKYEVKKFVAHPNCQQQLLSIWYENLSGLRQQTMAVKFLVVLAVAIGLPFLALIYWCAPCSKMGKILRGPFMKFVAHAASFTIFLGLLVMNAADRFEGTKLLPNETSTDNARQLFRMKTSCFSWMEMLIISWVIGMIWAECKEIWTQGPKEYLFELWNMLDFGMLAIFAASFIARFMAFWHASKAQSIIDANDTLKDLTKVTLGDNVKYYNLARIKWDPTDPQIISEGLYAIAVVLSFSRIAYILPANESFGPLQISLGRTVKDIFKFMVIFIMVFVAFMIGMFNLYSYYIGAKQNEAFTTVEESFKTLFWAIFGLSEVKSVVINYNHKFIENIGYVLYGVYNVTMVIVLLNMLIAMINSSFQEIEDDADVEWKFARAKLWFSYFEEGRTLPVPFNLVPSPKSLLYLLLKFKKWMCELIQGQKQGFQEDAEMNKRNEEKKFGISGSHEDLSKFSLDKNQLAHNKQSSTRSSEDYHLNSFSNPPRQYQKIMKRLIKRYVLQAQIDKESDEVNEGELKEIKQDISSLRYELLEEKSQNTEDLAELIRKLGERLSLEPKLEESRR
DNA FID counter = compounds displacing fluorescent DNA intercalator, primary screen, artefact control for HCV NS3 helicase inhibitor project, biochemical, FID fluorescence | hit rate 0.17% among 290,000 | DNA fluorescent intercalator displacement | inhibition, % at 7.9 µM; in the data active means inhibition above about 37%;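 further: 0% = vehicle and 100% = reference compound; higher means more ethidium bromide displaced from hairpin DNA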
TRPC6 act = mouse TRPC6 channel activators, primary screen, cell-based, HEK293, membrane potential dye; hit rate 0.13% among 310,000; Short transient receptor potential channel 6 (Mus musculus), Q61143; B-score at 10 µM; HEK293-TRPC6 membrane potential dye fluorescence; active compounds read high; AID 2550, 2010;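 active means B-score of the integrated fluorescence ratio above library mean plus 3 SD, and starting fluorescence ratio within library mean plus 5 SD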;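 further: higher score means more depolarization so channel activation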
TRPC4 act = activators of mouse TRPC4 channel, primary screen, Fluo4 calcium, HEK293 TRPC4beta/mu-opioid cells | AID 2237, 2010 | Fluo4 calcium fluorescence; active compounds read high | hit rate 0.49% among 310,000 | Short transient receptor potential channel 4 (Mus musculus), Q9QUQ5 | B-score at 10 µM;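 active means B-score above 5 SD of library B-scores, and initial fluorescence ratio not above library mean plus 5 SD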;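 further: positive B-score marks a calcium rise read as TRPC4 activation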
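Assay system – TRPC4beta and mu-opioid receptor HEK293 stable cells · Measured by – Fluo4 fluorescence, kinetic · Schedule – dye loading 45 min room temperature, 110 s kinetic read · Read-out – B-scored integrated calcium fluorescence ratio · Controls – buffer and maximal DAMGO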
Active calls of the source: *; i = inactive; · = no result shown.

SMILES	TRPC4 inh	TRPC4 potent	TRPC6 inh	DNA FID counter	TRPC6 act	TRPC4 act
COc1cc(CNC2CCCC2)cc(Cl)c1OCc1ccccc1Cl	i	i	i	25	i	i
Cc1nc2ccccc2n1CCOc1ccc(F)cc1	-6*	i	i	-3	i	i
CC(=O)Nc1ccc(CN2CCCC(CO)(Cc3ccccc3C)C2)cc1 (configuration not stated)	i	i	i	8	i	i
Cc1ccc2cc(C(c3nnnn3C3CCCC3)N3CCOCC3)c(=O)[nH]c2c1C (configuration not stated)	i	i	i	0	i	i
Cc1cccc(N2CCN(C(=S)Nc3ccc4nc(N5CCN(C)CC5)cc(C)c4c3)CC2C)c1 (configuration not stated)	i	i	i	47*	i	i
CCCOc1ccc(C(=O)NNC(=S)NC(=O)c2ccccc2[N+](=O)[O-])cc1	i	i	i	-26	i	i
CC(C)C[C@H]1CN=C(Nc2ccccc2)N1CC1CCC(C)CC1 (some centres not stated)	i	i	i	10	i	i
Cc1cccc(C)c1OCC(=O)Nc1ccccc1N1CCCCC1	i	i	i	-31	i	i
COc1cc(Br)cc(C2C3=C(CCCC3=O)N(c3ccc(F)cc3)C3=C2C(=O)CCC3)c1O	i	70*	i	-7	i	i
CCCCCCCCCCn1c2c(c(=N)c3c1CCC3)CCC2	i	i	-5*	15	i	52*
CCN1CCN(c2ccc(S(=O)(=O)N3CCCCC3)cc2NC(=O)c2cccc(C(F)(F)F)c2)CC1	i	29*	i	·	i	i
CCOc1ccc(CSC(=N)N)cc1Cl	i	i	i	1	i	120*
COc1ccc(-c2nn(-c3ccccc3)cc2C(=O)O)cc1	i	i	i	-10	i	i
Cc1cc(C)c2nc(N(CCCN(C)C)C(=O)C3=COCCO3)sc2c1	i	i	i	·	i	i
CC(=O)C1=C(c2ccccc2)NC(=S)NC1c1cc(Cl)c(OC(C)C)c(Cl)c1 (configuration not stated)	i	12*	i	-19	i	i
CCCCN1C2=NC(c3ccccc3)CN2c2ccccc21 (configuration not stated)	-6*	i	i	·	i	i
COc1ccc(C(=O)C2CCCN(Cc3cc(C)c(O)c(C)c3)C2)c(OC)c1 (configuration not stated)	i	i	i	10	i	i
O=C(CCNC(=O)c1ccc(Cl)cc1)Nc1ccccc1N1CCCCC1	-5*	i	i	·	i	i
Fc1cccc(Cl)c1C1Nc2cccc3cccc(c23)N1	i	i	i	-14	i	i
COc1ccc(OC)c(-c2cc(C3CCN(c4cc(Cl)nc(N)n4)CC3)[nH]n2)c1	i	12*	i	-29	i	i
CCC(C)(C)c1ccc(OCCCC[n+]2cccc(C)c2C)c(C(C)(C)CC)c1	i	i	-5.3*	26	i	i
CCCc1nc2oc3c(NCCN(C)C)ncnc3c2c2c1CCCC2	-6*	i	i	21	i	i
CN(C)CCNC(=O)c1ccc(CS(=O)(=O)c2c(Cl)cccc2Cl)o1	i	i	i	2	i	i
O=C(NCCN1CCOCC1)c1ccc2c(c1)N(Cc1ccc(F)cc1)C(=O)CS2	-7*	i	i	-2	i	i
CCc1cc(C(c2cccc(OC)c2)N2CCOCC2)c(NC(=O)c2ccccc2)s1 (configuration not stated)	-6*	i	i	-10	i	i
SMILES	TRPC4 inh	TRPC4 potent	TRPC6 inh	DNA FID counter	TRPC6 act	TRPC4 act
CC(C)(C)c1ccc(C(=O)NC(=S)NNC(=O)c2cccs2)cc1	i	i	i	-1	i	339*
O=C(c1cnccn1)N1CCN(c2ccccc2F)CC1	i	i	i	-1	i	i
COc1ccc(C(=O)NC(=S)NNC(=O)Cc2cccs2)cc1	i	i	i	-11	i	49*
Cc1ccc(CN2C(=O)CSc3ccc(C(=O)NCCN4CCOCC4)cc32)cc1	i	i	i	43*	i	i
Cc1noc(C)c1CCC(=O)NC1CCCN(Cc2ccc(Cl)cc2)C1 (configuration not stated)	i	i	i	-4	i	i
O=C(NC(=S)NNC(=O)c1ccco1)c1ccc(Br)cc1	-8*	i	i	-1	i	121*
COc1ccc(C(Nc2ccccn2)c2c(NC(=O)c3ccco3)sc(C)c2C)cc1OC (configuration not stated)	-6*	i	i	-14	i	i
Nc1nc(NCCCN2CCOCC2)nc(Nc2ccc(Cl)cc2)c1[N+](=O)[O-]	i	i	i	12	i	i
Cc1ccc(C(=O)N(CC(C)C)c2c(N)n(Cc3ccccc3)c(=O)[nH]c2=O)o1	i	i	i	·	i	i
COc1cc(=O)n2c(-c3ccccc3)csc2n1	-7*	i	i	-4	i	i
CCOC(=O)N1CCN(C(=O)/C=C/c2ccc(OC)cc2)CC1	i	i	i	-16	i	i
C[N+]1(CC(O)c2ccccc2)CCCCCC1 (configuration not stated)	i	i	i	-1	i	i
CCOc1cc(CNC2CCCC2)cc(Cl)c1OCc1ccc(F)cc1	i	i	i	28	i	i
COC(=O)c1ccccc1NC(=O)COC(C)=O	i	i	i	-3	i	i
COC(=O)c1cc([N+](=O)[O-])ccc1N1CCN(Cc2ccccc2)CC1	i	11*	i	5	i	i
NS(=O)(=O)c1ccc(Oc2ccc(S(N)(=O)=O)cc2)cc1	i	96*	i	14	i	i
COc1ccc(S(=O)(=O)N(C)CC(=O)NCCN2CCOCC2)cc1C	i	i	i	-4	i	i
CCC(C(=O)Nc1ccccc1OC)n1c(C(=O)OC)cc2ccsc21 (configuration not stated)	i	15*	i	-9	i	i
Cc1cccc(C)c1NC(=O)CN1C(=O)S/C(=C\c2cccn2-c2cccc(C(=O)O)c2)C1=O	i	i	i	-19	i	i
